Results reported in ChEMBL document CHEMBL3785002, “Lead optimization of the VU0486321 series of mGlu1 PAMs. Part 3. Engineering plasma stability by discovery and optimization of isoindolinone analogs” (Bioorg Med Chem Lett, 2016).

What was measured:
[1] = Fraction unbound in human plasma; assay type: ADME, cell-free
[2] = Fraction unbound in rat plasma; assay type: ADME, cell-free
[3] = molecular target: T1, Metabotropic glutamate receptor 1 (Homo sapiens, UniProt Q13255); assay: Positive allosteric modulatory activity at human mGlu1 receptor expressed in wild type T-Rex293 cells assessed as increase in glutamate-induced calcium mobilization pre-incubated for 2.5 mins before glutamate stimulation for 1 min; assay type: functional, cell-based
How it was run: (§1)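 Tetracycline-inducible human mGlu1 WT T-REx-293 cells were induced overnight with 50 ng/mL tetracycline in dialyzed-FBS medium. Cells were loaded with 1.15 μM Fluo-4 AM in HBSS/20 mM HEPES/2.5 mM probenecid for 45 min at 37 °C. Compounds (half-log series in DMSO) were added for 2.5 min, then an EC20 of glutamate for 1 min. Calcium flux was read on Flexstation; ECmax glutamate served as reference. n=3 in triplicate.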
Target sequence in this assay (Q13255 whole entry): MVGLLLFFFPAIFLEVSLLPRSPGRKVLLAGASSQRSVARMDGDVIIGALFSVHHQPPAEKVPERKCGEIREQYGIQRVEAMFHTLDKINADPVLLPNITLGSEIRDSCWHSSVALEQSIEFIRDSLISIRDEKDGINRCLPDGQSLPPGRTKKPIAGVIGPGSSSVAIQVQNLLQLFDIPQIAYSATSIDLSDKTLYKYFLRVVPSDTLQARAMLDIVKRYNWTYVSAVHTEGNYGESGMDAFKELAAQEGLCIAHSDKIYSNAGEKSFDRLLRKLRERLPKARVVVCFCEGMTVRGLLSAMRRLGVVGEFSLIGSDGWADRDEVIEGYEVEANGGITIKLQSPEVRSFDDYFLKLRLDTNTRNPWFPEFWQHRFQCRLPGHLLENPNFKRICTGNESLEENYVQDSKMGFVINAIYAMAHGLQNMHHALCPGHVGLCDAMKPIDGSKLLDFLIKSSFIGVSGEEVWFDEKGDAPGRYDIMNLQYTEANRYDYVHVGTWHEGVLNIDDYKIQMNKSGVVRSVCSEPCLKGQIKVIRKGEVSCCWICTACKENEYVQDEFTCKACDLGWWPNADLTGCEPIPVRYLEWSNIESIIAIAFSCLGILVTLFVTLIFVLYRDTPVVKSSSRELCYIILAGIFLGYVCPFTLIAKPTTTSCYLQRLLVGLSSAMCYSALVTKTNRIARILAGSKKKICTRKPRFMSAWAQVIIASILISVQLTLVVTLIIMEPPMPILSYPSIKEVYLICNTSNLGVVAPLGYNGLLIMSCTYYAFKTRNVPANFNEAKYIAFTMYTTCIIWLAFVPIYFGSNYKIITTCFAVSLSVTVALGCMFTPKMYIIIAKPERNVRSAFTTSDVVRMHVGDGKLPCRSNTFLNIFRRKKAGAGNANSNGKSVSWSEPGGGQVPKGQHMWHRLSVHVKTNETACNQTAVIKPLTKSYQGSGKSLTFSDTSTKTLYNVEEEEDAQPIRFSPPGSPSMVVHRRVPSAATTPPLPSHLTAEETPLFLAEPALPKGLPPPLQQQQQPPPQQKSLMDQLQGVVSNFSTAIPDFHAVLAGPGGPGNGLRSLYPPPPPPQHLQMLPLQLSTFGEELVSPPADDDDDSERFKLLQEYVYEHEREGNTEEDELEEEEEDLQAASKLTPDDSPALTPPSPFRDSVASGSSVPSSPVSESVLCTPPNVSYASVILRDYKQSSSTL

[4] = molecular target: T1, Metabotropic glutamate receptor 1; assay: Positive allosteric modulatory activity at human mGlu1 receptor expressed in wild type T-Rex293 cells assessed as increase in glutamate-induced calcium mobilization pre-incubated for 2.5 mins before glutamate stimulation for 1 min relative to glutamate alone; assay type: functional, cell-based; how it was run: as §1
Target sequence in this assay (Q13255 19-1194 limits assumed): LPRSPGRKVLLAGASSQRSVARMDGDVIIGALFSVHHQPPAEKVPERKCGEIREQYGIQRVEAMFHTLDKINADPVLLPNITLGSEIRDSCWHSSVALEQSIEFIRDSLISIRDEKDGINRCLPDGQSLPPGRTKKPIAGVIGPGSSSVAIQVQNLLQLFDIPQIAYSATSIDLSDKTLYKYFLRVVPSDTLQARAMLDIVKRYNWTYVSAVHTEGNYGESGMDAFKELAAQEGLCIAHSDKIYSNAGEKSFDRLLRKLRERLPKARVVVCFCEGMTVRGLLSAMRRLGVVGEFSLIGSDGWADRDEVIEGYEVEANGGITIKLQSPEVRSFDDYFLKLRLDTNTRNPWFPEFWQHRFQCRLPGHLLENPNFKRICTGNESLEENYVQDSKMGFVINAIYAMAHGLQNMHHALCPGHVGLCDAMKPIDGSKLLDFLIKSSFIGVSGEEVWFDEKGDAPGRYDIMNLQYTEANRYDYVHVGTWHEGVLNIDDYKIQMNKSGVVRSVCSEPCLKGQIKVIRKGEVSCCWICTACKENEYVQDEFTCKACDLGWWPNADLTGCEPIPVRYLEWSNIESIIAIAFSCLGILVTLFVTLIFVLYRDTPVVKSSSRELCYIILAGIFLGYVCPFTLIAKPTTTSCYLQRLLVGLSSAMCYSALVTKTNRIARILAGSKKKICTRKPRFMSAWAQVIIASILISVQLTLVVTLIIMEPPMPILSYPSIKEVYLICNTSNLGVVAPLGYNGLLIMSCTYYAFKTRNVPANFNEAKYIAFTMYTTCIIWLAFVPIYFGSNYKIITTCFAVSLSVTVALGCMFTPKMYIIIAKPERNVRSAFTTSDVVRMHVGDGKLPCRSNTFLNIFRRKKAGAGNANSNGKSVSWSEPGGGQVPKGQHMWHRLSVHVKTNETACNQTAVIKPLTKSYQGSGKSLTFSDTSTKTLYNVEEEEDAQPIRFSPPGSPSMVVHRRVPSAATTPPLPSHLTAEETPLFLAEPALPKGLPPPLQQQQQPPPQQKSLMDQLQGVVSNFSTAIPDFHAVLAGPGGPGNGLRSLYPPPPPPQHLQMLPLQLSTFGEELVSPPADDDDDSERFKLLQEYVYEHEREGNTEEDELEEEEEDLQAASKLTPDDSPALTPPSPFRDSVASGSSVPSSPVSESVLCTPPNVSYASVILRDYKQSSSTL

[5] = Mean residence time in rat; assay type: ADME, organism-based; settings: in vivo
Cytochrome P450 3A4 = Cytochrome P450 3A4 (Homo sapiens, UniProt P08684); assay: Inhibition of […] (unknown origin); assay type: ADME
Cytochrome P450 3A4, sequence (P08684 whole entry): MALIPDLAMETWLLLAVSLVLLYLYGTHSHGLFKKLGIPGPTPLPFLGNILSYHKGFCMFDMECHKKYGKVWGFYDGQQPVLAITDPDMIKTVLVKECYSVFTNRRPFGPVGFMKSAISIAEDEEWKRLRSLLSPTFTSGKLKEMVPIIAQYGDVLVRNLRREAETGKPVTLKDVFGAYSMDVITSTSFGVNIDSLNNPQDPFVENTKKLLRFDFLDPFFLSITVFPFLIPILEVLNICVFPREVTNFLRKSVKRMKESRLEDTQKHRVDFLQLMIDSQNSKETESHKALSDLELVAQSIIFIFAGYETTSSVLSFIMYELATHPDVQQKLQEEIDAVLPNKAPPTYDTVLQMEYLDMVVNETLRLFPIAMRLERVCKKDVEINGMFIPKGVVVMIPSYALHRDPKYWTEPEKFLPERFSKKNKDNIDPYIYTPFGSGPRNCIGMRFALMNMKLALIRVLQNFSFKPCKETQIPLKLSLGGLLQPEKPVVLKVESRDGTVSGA

[6] = molecular target: Metabotropic glutamate receptor 4 (Homo sapiens, UniProt Q14833); assay: Positive allosteric modulatory activity at human mGlu4 receptor expressed in wild type T-Rex293 cells assessed as increase in glutamate-induced calcium mobilization pre-incubated for 2.5 mins before glutamate stimulation for 1 min; assay type: functional, cell-based
Metabotropic glutamate receptor 4, sequence (Q14833 whole entry): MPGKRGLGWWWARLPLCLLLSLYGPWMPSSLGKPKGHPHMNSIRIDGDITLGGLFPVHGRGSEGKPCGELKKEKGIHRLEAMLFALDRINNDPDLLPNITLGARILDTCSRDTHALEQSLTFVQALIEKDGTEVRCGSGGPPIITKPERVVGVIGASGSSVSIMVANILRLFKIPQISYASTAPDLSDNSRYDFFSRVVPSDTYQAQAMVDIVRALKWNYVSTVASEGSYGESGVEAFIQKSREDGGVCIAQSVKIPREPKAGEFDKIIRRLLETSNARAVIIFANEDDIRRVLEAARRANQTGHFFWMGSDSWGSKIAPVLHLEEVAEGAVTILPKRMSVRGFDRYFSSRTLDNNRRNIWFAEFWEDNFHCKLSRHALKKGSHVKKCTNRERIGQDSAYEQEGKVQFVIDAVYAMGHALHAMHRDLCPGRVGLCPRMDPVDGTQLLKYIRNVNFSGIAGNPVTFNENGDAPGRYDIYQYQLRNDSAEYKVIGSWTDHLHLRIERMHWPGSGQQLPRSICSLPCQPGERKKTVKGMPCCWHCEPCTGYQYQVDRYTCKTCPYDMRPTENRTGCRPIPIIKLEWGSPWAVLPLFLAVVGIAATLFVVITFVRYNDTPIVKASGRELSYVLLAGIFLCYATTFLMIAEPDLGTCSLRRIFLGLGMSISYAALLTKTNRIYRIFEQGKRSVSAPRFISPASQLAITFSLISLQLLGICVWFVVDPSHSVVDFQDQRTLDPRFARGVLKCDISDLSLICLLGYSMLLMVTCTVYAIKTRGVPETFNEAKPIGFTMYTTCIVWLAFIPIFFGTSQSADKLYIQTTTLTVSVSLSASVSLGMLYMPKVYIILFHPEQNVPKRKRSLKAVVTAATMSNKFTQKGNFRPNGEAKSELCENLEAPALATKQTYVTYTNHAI

Rattus norvegicus [7] = species: Rattus norvegicus; assay: Volume of distribution in rat; assay type: ADME, organism-based; settings: in vivo
Rattus norvegicus [8] = species: Rattus norvegicus; assay: Half life in rat; assay type: ADME, organism-based; settings: in vivo
Cytochrome P450 1A2 = molecular target: T2, Cytochrome P450 1A2 (Homo sapiens, UniProt P05177); assay: Inhibition of CYP1A2 (unknown origin); assay type: ADME
T2 sequence (P05177 whole entry): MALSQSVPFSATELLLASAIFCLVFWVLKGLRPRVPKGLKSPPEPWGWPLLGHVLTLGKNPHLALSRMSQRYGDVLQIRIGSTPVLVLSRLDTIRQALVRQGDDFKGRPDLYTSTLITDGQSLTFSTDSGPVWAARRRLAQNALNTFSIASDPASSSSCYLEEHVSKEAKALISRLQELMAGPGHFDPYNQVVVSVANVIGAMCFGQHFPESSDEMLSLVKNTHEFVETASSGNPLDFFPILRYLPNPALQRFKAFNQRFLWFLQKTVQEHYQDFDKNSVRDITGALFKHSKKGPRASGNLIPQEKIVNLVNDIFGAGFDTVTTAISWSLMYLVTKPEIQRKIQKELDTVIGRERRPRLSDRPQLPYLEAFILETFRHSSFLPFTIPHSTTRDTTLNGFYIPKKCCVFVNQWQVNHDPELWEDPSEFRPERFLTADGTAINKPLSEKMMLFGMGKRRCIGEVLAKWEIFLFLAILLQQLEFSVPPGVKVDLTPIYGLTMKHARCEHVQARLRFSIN

[9] = Ratio of drug level in brain to plasma in rat; assay type: ADME
Cytochrome P450 2C9 = Cytochrome P450 2C9 (Homo sapiens, UniProt P11712); assay: Inhibition of CYP2C9 (unknown origin); assay type: ADME
Cytochrome P450 2C9, sequence (P11712 whole entry): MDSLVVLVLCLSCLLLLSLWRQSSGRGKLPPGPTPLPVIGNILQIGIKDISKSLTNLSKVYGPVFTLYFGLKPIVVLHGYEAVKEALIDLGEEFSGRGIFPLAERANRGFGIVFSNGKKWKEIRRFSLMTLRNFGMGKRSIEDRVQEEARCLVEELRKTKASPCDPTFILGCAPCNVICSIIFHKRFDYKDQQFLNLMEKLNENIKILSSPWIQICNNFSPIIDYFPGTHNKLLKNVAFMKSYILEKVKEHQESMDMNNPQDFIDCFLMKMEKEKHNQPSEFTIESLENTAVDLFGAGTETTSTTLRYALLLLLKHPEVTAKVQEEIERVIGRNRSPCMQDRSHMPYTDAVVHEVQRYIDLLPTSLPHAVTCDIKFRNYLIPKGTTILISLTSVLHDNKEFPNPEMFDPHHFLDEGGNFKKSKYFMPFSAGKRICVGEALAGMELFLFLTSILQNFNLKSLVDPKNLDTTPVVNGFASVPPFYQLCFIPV

Brain = assay: Drug uptake in rat brain; assay type: ADME, tissue-based; settings: in vivo
[10] = Plasma protein binding in human; assay type: ADME, cell-free
[11] = Protein binding in rat brain; assay type: ADME, tissue-based; settings: read-out: PB
Cytochrome P450 2D6 = Cytochrome P450 2D6 (Homo sapiens, UniProt P10635); assay: Inhibition of CYP2D6 (unknown origin); assay type: ADME
Cytochrome P450 2D6, sequence (P10635 whole entry): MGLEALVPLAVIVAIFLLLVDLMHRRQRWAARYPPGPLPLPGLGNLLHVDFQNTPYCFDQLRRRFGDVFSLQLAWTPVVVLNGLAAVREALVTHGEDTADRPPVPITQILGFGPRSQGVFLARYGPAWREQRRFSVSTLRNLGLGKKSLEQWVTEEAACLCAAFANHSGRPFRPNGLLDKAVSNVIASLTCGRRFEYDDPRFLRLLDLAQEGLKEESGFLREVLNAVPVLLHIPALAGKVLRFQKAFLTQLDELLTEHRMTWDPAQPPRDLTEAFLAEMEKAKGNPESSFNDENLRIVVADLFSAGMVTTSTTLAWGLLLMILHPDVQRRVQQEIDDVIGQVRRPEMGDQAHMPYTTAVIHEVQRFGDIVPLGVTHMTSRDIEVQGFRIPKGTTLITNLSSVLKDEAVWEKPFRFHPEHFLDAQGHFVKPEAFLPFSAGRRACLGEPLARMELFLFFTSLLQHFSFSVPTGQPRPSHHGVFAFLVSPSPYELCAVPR

Liver microsome [12] = assay: Stability in human liver microsomes; assay type: ADME
Plasma [13] = assay: Drug uptake in rat plasma; assay type: ADME
Liver microsome [14] = assay: Stability in rat liver microsomes; assay type: ADME
T-Rex 293 = assay: Selectivity ratio of EC50 for human mGlu4 receptor expressed in wild type T-Rex 293 cells to EC50 for human mGlu1 receptor expressed in wild type T-Rex 293 cells; assay type: cell-based; settings: T-Rex293
Plasma [15] = assay: Stability in rat plasma; assay type: ADME, cell-free
Plasma [16] = assay: Stability in human plasma; assay type: ADME, cell-free
[17] = Intrinsic clearance in human; assay type: ADME, organism-based; settings: in vivo
[18] = Intrinsic clearance in rat; assay type: ADME, organism-based; settings: in vivo

| EC50 ([3]; read-out: EC50) [nM] | %max [4] [%] | SMILES | other results |
| --- | --- | --- | --- |
| > 10000 |  | Cc1ccoc1C(=O)Nc1ccc(N2Cc3cccnc3C2=O)c(Cl)c1 | fraction unbound [1]: < 0.01; fraction unbound [2]: < 0.01 |
| 930 | 108 | Cc1ccoc1C(=O)Nc1ccc(NC(=O)c2ccccc2C(=O)O)c(Cl)c1 |  |
| 878 | 82 | Cc1ccoc1C(=O)Nc1ccc(N2Cc3c(F)cccc3C2=O)c(Cl)c1 | fraction unbound [1]: < 0.01; fraction unbound [2]: < 0.01; EC50 ([3]; read-out: pEC50 (converted)): 891 nM |
| 3500 | 95 | Cc1ccoc1C(=O)Nc1ccc(N2C(=O)Cc3ccccc3CC2=O)c(Cl)c1 | EC50 ([3]; read-out: pEC50 (converted)): 3630 nM |
| > 10000 | 78 | Cc1cccnc1C(=O)Nc1ccc(N2Cc3cccc(Cl)c3C2=O)c(Cl)c1 |  |
| 5710 | 82 | Cc1ccoc1C(=O)Nc1ccc(N2CCc3ccccc32)c(Cl)c1 |  |
| > 10000 |  | Cc1ccoc1C(=O)Nc1ccc(N2Cc3ncccc3C2=O)c(Cl)c1 | fraction unbound [1]: < 0.01; fraction unbound [2]: < 0.01 |
| 954 | 66 | Cc1scnc1C(=O)Nc1ccc(N2Cc3c(Cl)cccc3C2=O)c(Cl)c1 |  |
| > 10000 |  | Cc1ccoc1C(=O)Nc1ccc(N2Cc3ccccc3C2=O)c(Cl)c1Cl |  |
| 1270 | 93 | O=C(Nc1ccc(N2Cc3c(Cl)cccc3C2=O)c(Cl)c1)c1ncccc1Cl |  |
| > 10000 |  | Cc1ccoc1C(=O)Nc1ccc(N2C(=O)[C@@H]3CCCC[C@H]3C2=O)c(Cl)c1 (relative stereo) |  |
| > 10000 |  | Cc1ccoc1C(=O)Nc1ccc(N2Cc3cccc(Cl)c3C2=O)cc1F |  |
| 3620 | 99 | Cc1ccoc1C(=O)Nc1ccc(N2CCOc3ccccc32)c(Cl)c1 |  |
| > 10000 |  | O=C(Nc1ccc(N2Cc3ccccc3C2=O)c(Cl)c1)c1ncccc1Cl |  |
| > 10000 | 58 | Cc1ccoc1C(=O)Nc1ccc(N2Cc3cc(Cl)ccc3C2=O)c(Cl)c1 | fraction unbound [1]: < 0.01; fraction unbound [2]: < 0.01 |
| 1130 | 105 | Cc1ccoc1C(=O)Nc1ccc(N2Cc3c(cccc3C(F)(F)F)C2=O)c(Cl)c1 | fraction unbound [1]: < 0.01; fraction unbound [2]: < 0.01 |
| 9550 | 78 | Cc1ccoc1C(=O)Nc1ccc(N2Cc3cccnc3C2)c(Cl)c1 |  |
|  |  | Cc1ccoc1C(=O)Nc1ccc(N2C(=O)c3ccccc3C2=O)cc1F | Ratio EC50 (T-Rex 293): > 793 |
| 1760 | 95 | Cc1ccoc1C(=O)Nc1ccc(N2Cc3ccccc3C2)c(Cl)c1 |  |
| 391 | 99 | Cc1ccoc1C(=O)Nc1ccc(N2Cc3c(Br)cccc3C2=O)c(Cl)c1 | fraction unbound [1]: < 0.01; fraction unbound [2]: < 0.01 |
| > 10000 |  | COc1cccc2c1CN(c1ccc(NC(=O)c3occc3C)cc1Cl)C2=O | fraction unbound [1]: < 0.01; fraction unbound [2]: < 0.01 |
| 353 | 101 | Cc1ccoc1C(=O)Nc1ccc(N2Cc3cccc(Cl)c3C2=O)cc1 |  |
| > 10000 |  | Cc1ccoc1C(=O)Nc1ccc(NC(=O)c2ccccc2)c(Cl)c1 |  |
| 4690 | 69 | Cc1scnc1C(=O)Nc1ccc(N2Cc3cccc(Cl)c3C2=O)c(Cl)c1 | EC50 ([3]; read-out: pEC50 (converted)): 4790 nM |
| 1560 | 94 | Cc1ccoc1C(=O)Nc1ccc(N2Cc3ccccc3C2=O)cc1 |  |

| EC50 ([3]; read-out: EC50) [nM] | %max [4] [%] | SMILES | other results |
| --- | --- | --- | --- |
| 1290 | 107 | Cc1ccoc1C(=O)Nc1ccc(N2C(=O)CCc3ccccc32)c(Cl)c1 | Stability (Plasma [15]): Stable; Stability (Plasma [16]): Stable; EC50 ([3]; read-out: pEC50 (converted)): 1320 nM |
|  |  | Cc1ccoc1C(=O)Nc1ccc(N2C(=O)c3cccc(F)c3C2=O)c(Cl)c1 | Ratio EC50 (T-Rex 293): 35 |
| 242 | 105 | Cc1ccoc1C(=O)Nc1ccc(N2C(=O)Cc3ccccc3C2=O)c(Cl)c1 | CLhep predicted [17]: 13.5 mL/min/kg; Stability (Plasma [15]): Unstable; inhibition (INH) (Cytochrome P450 3A4; human): Not Active; CLhep predicted [18]: 54 mL/min/kg; inhibition (INH) (Cytochrome P450 1A2; human): Not Active; Stability (Plasma [16]): Unstable; inhibition (INH) (Cytochrome P450 2C9; human): Not Active; inhibition (INH) (Cytochrome P450 2D6; human): Not Active; EC50 ([3]; read-out: pEC50 (converted)): 224 nM |
| 1260 | 86 | Cc1ccoc1C(=O)Nc1ccc(N2Cc3c(Cl)cccc3C2=O)cc1F |  |
| > 10000 | 33 | Cc1scnc1C(=O)Nc1ccc(N2Cc3ccccc3C2=O)c(Cl)c1 |  |
| > 10000 |  | Cc1cccnc1C(=O)Nc1ccc(N2Cc3ccccc3C2=O)c(Cl)c1 |  |
| 781 | 94 | Cc1ccoc1C(=O)Nc1ccc(N2CCc3ccccc3C2=O)c(Cl)c1 |  |
| 245 | 99 | Cc1ccoc1C(=O)Nc1ccc(N2Cc3c(Cl)cccc3C2=O)cc1 |  |
| > 10000 |  | Cc1ccoc1C(=O)Nc1ccc(N2C(=O)Cc3ccccc32)c(Cl)c1 |  |
|  |  | O=C(Nc1ccc(N2C(=O)c3cccc(Cl)c3C2=O)c(Cl)c1)c1ncccc1Cl | EC50 [6]: > 10000 nM |
| 2090 | 107 | Cc1ccoc1C(=O)Nc1ccc(N2Cc3c(C#N)cccc3C2=O)c(Cl)c1 | fraction unbound [1]: < 0.01; fraction unbound [2]: < 0.01; EC50 ([3]; read-out: pEC50 (converted)): 2140 nM |
| 2610 | 93 | Cc1ccoc1C(=O)Nc1ccc(N2CCOc3ncccc32)c(Cl)c1 |  |
| > 10000 | 51 | O=C(Nc1ccc(N2Cc3cccc(Cl)c3C2=O)c(Cl)c1)c1ncccc1Cl |  |
| > 10000 |  | Cc1ccoc1C(=O)Nc1ccc(N2C(=O)[C@H]3CCCC[C@H]3C2=O)c(Cl)c1 |  |
| 3720 | 91 | Cc1ccoc1C(=O)Nc1ccc(N2Cc3ccccc3C2=O)c(Cl)c1 | Stability (Liver microsome [12]): Stable; Stability (Liver microsome [14]): Stable |
| 484 | 108 | Cc1ccoc1C(=O)Nc1ccc(N2Cc3cccc(Cl)c3C2=O)c(Cl)c1 | fraction unbound [1]: < 0.01; fraction unbound [2]: < 0.01 |
| 6930 | 76 | Cc1ccoc1C(=O)Nc1ccc(N2C(=O)c3ccccc3C2(C)C)c(Cl)c1 | fraction unbound [1]: < 0.01; fraction unbound [2]: < 0.01; EC50 ([3]; read-out: pEC50 (converted)): 7080 nM |
| 2470 | 107 | Cc1ccoc1C(=O)Nc1ccc(N2CCc3ccccc3C2)c(Cl)c1 | EC50 ([3]; read-out: pEC50 (converted)): 1320 nM |
| > 10000 |  | Cc1ccoc1C(=O)Nc1ccc(N2Cc3c(Cl)cccc3C2=O)c(Cl)c1Cl |  |
| 1360 | 97 | Cc1cccnc1C(=O)Nc1ccc(N2Cc3c(Cl)cccc3C2=O)c(Cl)c1 | EC50 ([3]; read-out: pEC50 (converted)): 1450 nM |
| 6520 | 81 | Cc1ccoc1C(=O)Nc1ccc(N2Cc3cccc(Cl)c3C2=O)c(Cl)c1Cl | EC50 ([3]; read-out: pEC50 (converted)): 6610 nM |
| > 10000 |  | Cc1ccoc1C(=O)Nc1ccc(N2Cc3ccccc3C2=O)cc1F |  |
| > 10000 |  | Cc1ccoc1C(=O)Nc1ccc(N2Cc3nccnc3C2=O)c(Cl)c1 | fraction unbound [1]: < 0.01; fraction unbound [2]: < 0.01 |
| 25.7 | 70 | Cc1ccc2c(c1)C(=O)N(c1ccc(NC(=O)c3occc3C)c(F)c1)C2=O | Ratio EC50 (T-Rex 293): > 450 |
| 1070 | 89 | Cc1ccoc1C(=O)Nc1ccc(N2Cc3c(C)cccc3C2=O)c(Cl)c1 | fraction unbound [1]: < 0.01; fraction unbound [2]: < 0.01; EC50 ([3]; read-out: pEC50 (converted)): 1100 nM |

| SMILES | EC50 ([3]; read-out: EC50) [nM] | %max [4] [%] | other results |
| --- | --- | --- | --- |
| Cc1ccoc1C(=O)Nc1ccc(N2Cc3c(Cl)cccc3C2=O)c(Cl)c1 | 211 | 88 | MRT [5]: 5.03 h; IC50 (Cytochrome P450 3A4): > 30000 nM; EC50 [6]: > 10000 nM; Vd (Rattus norvegicus [7]): 3.36 L/kg; t1/2 (Rattus norvegicus [8]): 1.55 h; IC50 (Cytochrome P450 1A2): > 30000 nM; BPR [9]: 1.36; IC50 (Cytochrome P450 2C9): > 30000 nM; Druguptake/dose (Brain): 269 nM; fraction unbound [1]: < 0.01; PPB [10]: > 99%; fraction unbound [11]: < 0.01; IC50 (Cytochrome P450 2D6): > 30000 nM; Stability (Liver microsome [12]): Stable; Cp/dose (Plasma [13]): 193 nM; Stability (Liver microsome [14]): Stable |
